Experimental data taken from ChEMBL document CHEMBL1921703 (Eur J Med Chem, 2011).

Key:
[1] = tested on: Plasma; assay: AUC (0 to t) in Kunming mouse plasma at dose equivalent to 10 mg/kg, iv of naproxen administered as single dose; type: ADME, organism-based; design: dose 10 mg/kg, route intravenous; conditions: in vivo
[2] = tested on: Kidney; assay: Drug uptake in Kunming mouse kidney assessed as naproxen level at dose equivalent to 10 mg/kg, iv of naproxen administered as single dose measured by HPLC analysis; type: ADME, organism-based; design: dose 10 mg/kg, route intravenous; conditions: in vivo
[3] = tested on: Heart; assay: Drug uptake in Kunming mouse heart assessed as naproxen level at dose equivalent to 10 mg/kg, iv of naproxen administered as single dose measured by HPLC analysis; type: ADME, organism-based; design: dose 10 mg/kg, route intravenous; conditions: in vivo
[4] = tested on: Muscle tissue; assay: Drug uptake in Kunming mouse muscle assessed as naproxen level at dose equivalent to 10 mg/kg, iv of naproxen administered as single dose measured by HPLC analysis; type: ADME, organism-based; design: dose 10 mg/kg, route intravenous; conditions: in vivo
[5] = tested on: Liver; assay: Drug uptake in Kunming mouse liver assessed as naproxen level at dose equivalent to 10 mg/kg, iv of naproxen administered as single dose measured by HPLC analysis; type: ADME, organism-based; design: dose 10 mg/kg, route intravenous; conditions: in vivo
[6] = tested on: Brain; assay: AUC (0 to t) in Kunming mouse brain at dose equivalent to 10 mg/kg, iv of naproxen administered as single dose; type: ADME, organism-based; design: dose 10 mg/kg, route intravenous; conditions: in vivo
[7] = tested on: Plasma; assay: Prodrug conversion in Kunming mouse plasma assessed as compound hydrolysis to naproxen at dose equivalent to 10 mg/kg, iv of naproxen measured by HPLC analysis; type: ADME, organism-based; design: dose 10 mg/kg, route intravenous; conditions: in vivo
[8] = tested on: Brain; assay: Prodrug conversion in mouse brain homogenate assessed as naproxen release at 250 uM/mL by HPLC analysis; type: ADME, tissue-based; conditions: in vitro, TDE = time-dependent effect
Method in brief: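 Prodrugs were incubated at 37 °C for up to 90 min in mouse brain homogenate (1:5 w/v in pH 7.4 phosphate buffer). […] Peak areas were normalised to the reference prodrug peak at 15 min, SD n = 3.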

[9] = Metabolic stability in mouse plasma assessed as half life at 250 umol/mL by HPLC analysis; type: ADME, cell-free
Method in brief: (§1)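 Mouse plasma, diluted with two volumes of water, or brain homogenate (1:5 w/v in cold pH 7.4 phosphate buffer) was spiked with methanol stock (1:4 v/v) and incubated at 37 °C. Aliquots taken at 0–90 min were quenched with acetonitrile and centrifuged. Remaining prodrug was measured by HPLC-UV at 238 nm. Rate constant came from ln(peak area) regression against time, and half-life followed from it.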

[10] = Metabolic stability in mouse brain homogenate assessed as half life at 250 umol/mL by HPLC analysis; type: ADME, tissue-based; method in brief: as §1
[11] = tested on: Brain; assay: Metabolic stability in mouse brain homogenate assessed as first order rate constant of compound disappearance at 250 umol/mL by HPLC analysis; type: ADME, tissue-based; method in brief: as §1
[12] = tested on: Plasma; assay: Metabolic stability in mouse plasma assessed as first order rate constant of compound disappearance at 250 umol/mL by HPLC analysis; type: ADME, cell-free; method in brief: as §1
[13] = Chemical stability of the compound in phosphate buffer at pH 7.4 assessed as half life at 250 umol/mL by HPLC analysis; type: physicochemical
Method in brief: (§2)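 Each compound, added as methanol stock, was incubated in phosphate buffer at pH 2.5, 5.0, 7.4 or 8.0 (1:4 v/v) at 37 °C. Samples were taken at 0, 1, 3, 6, 12 and 24 h. Remaining ester was measured by HPLC-UV at 238 nm on C18 with methanol-water 80:20. The pseudo-first-order rate constant came from linear regression of ln(peak area) against time, and half-life followed from it.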

[14] = Chemical stability of the compound in phosphate buffer at pH 8.0 assessed as half life at 250 umol/mL by HPLC analysis; type: physicochemical; method in brief: as §2
[15] = Chemical stability of the compound in phosphate buffer at pH 5 assessed as half life at 250 umol/mL by HPLC analysis; type: physicochemical; method in brief: as §2
[16] = Chemical stability of the compound in phosphate buffer at pH 2.5 assessed as half life at 250 umol/mL by HPLC analysis; type: physicochemical; method in brief: as §2
[17] = Chemical stability of the compound in phosphate buffer at pH 8.0 assessed as first order rate constant of compound disappearance at 250 umol/mL by HPLC analysis; type: physicochemical; method in brief: as §2
[18] = Chemical stability of the compound in phosphate buffer at pH 7.4 assessed as first order rate constant of compound disappearance at 250 umol/mL by HPLC analysis; type: physicochemical; method in brief: as §2
[19] = Chemical stability of the compound in phosphate buffer at pH 2.5 assessed as first order rate constant of compound disappearance at 250 umol/mL by HPLC analysis; type: physicochemical; method in brief: as §2
[20] = Chemical stability of the compound in phosphate buffer at pH 5 assessed as first order rate constant of compound disappearance at 250 umol/mL by HPLC analysis; type: physicochemical; method in brief: as §2
[21] = in vivo; conditions: Kunming, mouse, brain, iv, 10 mg/kg
[22] = in vivo; conditions: Kunming, mouse, brain, iv, 10 mg/kg; remark: listed apart in the source
[23] = in vivo; conditions: Kunming, mouse, brain, iv, 10 mg/kg; remark: listed apart in the source

SMILES | AUCt [1] [µg/min/mL] | Drug uptake [2] | Drug uptake [3] | Drug uptake [4] | Drug uptake [5] | AUCt [6] [µg·min/g] | Drug metabolism [7] | Drug metabolism [8] | half-life at 250 umol/mL [9] [h] | half-life at 250 umol/mL [10] [h] | Activity [11] [×10⁻² /min] | Activity [12] [×10⁻² /min] | half-life at 250 umol/mL [13] [h] | half-life at 250 umol/mL [14] [h] | half-life at 250 umol/mL [15] [h] | half-life at 250 umol/mL [16] [h] | Activity [17] [×10⁻² /hr] | Activity [18] [×10⁻² /hr] | Activity [19] [×10⁻² /hr] | Activity [20] [×10⁻² /hr] | also measured
COc1ccc2cc([C@H](C)C(=O)O)ccc2c1 [NAPROXEN] | 3812.35 | – | – | – | – | – | – | – | – | – | – | – | – | – | – | – | – | – | – | – | MRT [21]: 1.41 h; Cmax [22]: 17100 ng/g; Tmax [23]: 0.75 h
COc1ccc2cc([C@H](C)C(=O)OCC/C(SSCc3ccccc3)=C(\C)N(C)C=O)ccc2c1 | 8834.7 | Active | Active | Active | Active | 3307.75 | Active | tde | 0.987 | 0.418 | 2.76 | 1.17 | 62.4 | 33.8 | 24.7 | 13.7 | 2.05 | 1.11 | 5.05 | 2.81 | –

More lines, main results first:

AUCt [1] [µg/min/mL] | Drug uptake [2] | Drug uptake [3] | Drug uptake [4] | Drug uptake [5] | AUCt [6] [µg·min/g] | Drug metabolism [7] | Drug metabolism [8] | half-life at 250 umol/mL [9] [h] | half-life at 250 umol/mL [10] [h] | Activity [11] [×10⁻² /min] | Activity [12] [×10⁻² /min] | half-life at 250 umol/mL [13] [h] | half-life at 250 umol/mL [14] [h] | half-life at 250 umol/mL [15] [h] | half-life at 250 umol/mL [16] [h] | Activity [17] [×10⁻² /hr] | Activity [18] [×10⁻² /hr] | Activity [19] [×10⁻² /hr] | Activity [20] [×10⁻² /hr] | SMILES | also measured
10353.27 | Active | Active | Active | Active | 3930.87 | Active | tde | 1.48 | 1.68 | 0.683 | 0.782 | 114 | 23.8 | 107 | 53.3 | 2.91 | 0.607 | 1.3 | 0.645 | COc1ccc2cc([C@H](C)C(=O)OC[C@H]3O[C@H](O)[C@H](O)[C@@H](O)[C@@H]3O)ccc2c1 | –
13348.87 | Active | Active | Active | Active | 5669.45 | Active | tde | 0.755 | 0.312 | 3.71 | 1.53 | 30.1 | 19.5 | 24.1 | 20.4 | 3.56 | 2.3 | 3.39 | 2.87 | COc1ccc2cc([C@H](C)C(=O)OCC/C(SSCc3ccccc3)=C(\C)N(C=O)CC(=O)OC[C@H]3O[C@H](O)[C@H](O)[C@@H](O)[C@@H]3O)ccc2c1 | –
16185.44 | Active | Active | Active | Active | 6140.77 | Active | tde | 0.792 | 0.343 | 3.37 | 1.46 | 51 | 28.6 | 34 | 21.7 | 2.42 | 1.36 | 3.19 | 2.04 | COc1ccc2cc([C@H](C)C(=O)OCC/C(SSC(C)C)=C(\C)N(C=O)CC(=O)OC[C@H]3O[C@H](O)[C@H](O)[C@@H](O)[C@@H]3O)ccc2c1 | –
12914.16 | Active | Active | Active | Active | 4716.88 | Active | tde | 0.657 | 0.243 | 4.74 | 1.77 | 27.2 | 25 | 23.5 | 16 | 2.77 | 2.55 | 4.34 | 2.95 | CCSS/C(CCOC(=O)[C@@H](C)c1ccc2cc(OC)ccc2c1)=C(/C)N(C=O)CC(=O)OC[C@H]1O[C@H](O)[C@H](O)[C@@H](O)[C@@H]1O | –
